The text below walks through data of paper PMC10993246 (ACS Omega, 2024).

One series concerns L929 cells. Kind of series: Cell proliferation / cytotoxicity MTT assay. It is filed as cell-based. The note with it: 48 h; for toxicity toward the cells: L929 cells, 10, 25, 50 and 100 μM, IC50 values could not be calculated. A digest of the protocol: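 L929 cells were seeded at 0.5 × 10^4 cells per well and held 24 h in complete medium. Fluorescein-labelled and unlabelled test peptides were then added at 10, 25, 50 and 100 μM for 48 h. MTT was applied for 4 h at 37 °C in the dark, formazan was dissolved in DMSO, and A570 was read. % viability = treated/untreated absorbance; mean ± SD; two-way ANOVA.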

Series [1] concerns mouse fibroblast 3T3 cells. The note with it: cell fixation conditions, ref 36 (Rhee et al.); cited from earlier work.
A further series concerns 3T3 cells. Kind of series: Membrane penetrability, fixed cells, fluorescence and confocal microscopy. It is filed as cell-based, mouse. The note with it: fixed 3T3 cells, 50 μM in PBS, 6 h, 4 °C, confocal microscopy.
For series [2] the following is noted: ref 43 (Futaki et al.); cited from earlier work.

Residues, ends and D or L forms follow the SMILES beside them.

In the case of `CC(C)C[C@H](NC(=O)[C@H](CO)NC(=O)CNC(=O)[C@@H](N)C(C)C)C(=O)N[C@@H](CCCNC(=N)N)C(=O)O` [VGSLR] (H-VGSLR-OH), in the series with L929 cells, the “toxicity toward the cells” value is “did not show any significant toxicity”. The “cellular viability at 25 and 50 μM compared to 10 μM” value in the series with L929 cells (L929 cells) is given as “increased progressively”.
Take CSIPPEVKFNPFVYLI [C105Y]: the “localization of the fluorescent-tagged peptide” value in series [1] is reported as “enriched fluorescence signal in the nucleus in addition to being present in the cytoplasm”.
For FITC-VGSLR, the “cell proliferation compared to the untreated cells” value in the series with L929 cells (L929 cells, 50 μM, absorbance 570 nm, p < 0.0001) is on record as “higher proliferation”. For the same compound, the “cell viability at 100 μM” value in the series with L929 cells (L929 cells, 100 μM) is recorded as “reduced viability”. For the same compound, the “toxicity toward the cells” value with L929 cells is “does not show any toxicity”. In addition, in the series with L929 cells (L929 cells), the “cellular viability at 25 and 50 μM compared to 10 μM” value is on record as “increased progressively”. Also, the subcellular localization entry in the series on 3T3 cells is “localization of the peptide at the nucleus was more than that in the cytoplasm”.
As to GRRRRRRRRRPPQ [R9-TAT], in series [2], the “localization of CPPs” value is “in both the cytoplasm and nucleus”.
Turning to “Tat-(48–60): CPP reported by Futaki et al. (GRKKRRQRRRAHQ; UniProt P04608 48-60, looked up, fragment)”, the “localization of CPPs” value in series [2] is “in both the cytoplasm and nucleus”.
